The values below come from ChEMBL document CHEMBL4706709, “Withanolides from dietary tomatillo suppress HT1080 cancer cell growth by targeting mutant IDH1” (Bioorg Med Chem, 2021).

Test [1] concerns Isocitrate dehydrogenase [NADP] cytoplasmic (Homo sapiens), O75874 [R132H]. Kind of test: Inhibition of IDH1 […] assessed as reduction in HIF-1alpha accumulation at 3.25 to 6.5 uM measured after 48 hrs by DAPI staining based immunofluorescence microscopic analysis. Format: cell-based. As to conditions: dose 3.25-6.5 µM. A digest of the protocol: (§1)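 HT1080 cells on slides exposed 48 h to 3.25 or 6.5 μM compound. Fixed in 4% paraformaldehyde 15 min, permeabilised with 0.1% Triton X-100 for 5 min at 4 °C, blocked 2 h in 5% BSA. Primary antibody (H3K9me3, HIF-1α or p53, 1:100) overnight at 4 °C. Fluorescent secondary (1:500) 1 h in the dark, DAPI counterstain, imaged.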

The target in test [2] is Isocitrate dehydrogenase [NADP] cytoplasmic (Homo sapiens, UniProt O75874). Kind of test: Inhibition of wild-type IDH1 (unknown origin) in presence of sodium(D)-isocitrate and NADP+. A digest of the protocol: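 Wild-type IDH1 purified at 43 nM in 50 mM HEPES pH 7.5 with 50 μM sodium D-isocitrate, 4 mM MgCl2 and 1 mM NADP+. NADPH production monitored at 340 nm. IC50 from mean of three independent assays.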

Test [3] concerns HT-1080. Description: Induction of apoptosis in human HT-1080 cells assessed as viable cells at 6.5 uM measured after 48 hrs by Annexin V-FITC/propidium iodide staining based flow cytometry (reference value: 66.6%). Format: functional. To be noted: read-out: Activity.
Test [4] relates to Isocitrate dehydrogenase [NADP] cytoplasmic (Homo sapiens), O75874 [R132H]. Kind of test: Inhibition of IDH1 […] assessed as increase in p53 expression at 3.25 to 6.5 uM measured after 48 hrs by DAPI staining based immunofluorescence microscopic analysis. Format: cell-based. To be noted: dose 3.25-6.5 µM. The procedure, abridged:
as §1

Test [5] has as its system HT-1080. Description: Induction of apoptosis in human HT-1080 cells assessed as late apoptotic cells at 6.5 uM measured after 48 hrs by Annexin V-FITC/propidium iodide staining based flow cytometry (reference value: 3.2%). Format: functional.
Test [6] relates to HT-1080. Description: Antiproliferative activity against human HT-1080 cells transfected with shIDH1 R132C assessed as reduction in cell proliferation at 1.25 to 10 uM measured after 48 hrs by CCK8 assay. To be noted: dose 1.25-10 µM. Format: functional, cell-based. The procedure, abridged: (§2)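 HT1080 cells (IDH1 R132C) in high-glucose DMEM with 10% FBS, 37 °C, 5% CO2. Adherent cells exposed to compound in fresh medium for 48 h, DMSO kept below 0.5%. Viability by CCK8, absorbance at 450 nm. Three repeats.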

Test [7] concerns HT-1080. Kind of test: Induction of apoptosis in human HT-1080 cells assessed as necrotic cells at 6.5 uM measured after 48 hrs by Annexin V-FITC/propidium iodide staining based flow cytometry (reference value: 30.2%). Format: functional. A general note: In flow cytometry, cells or beads pass a laser one at a time.
Test [8] relates to HT-1080. Kind of test: Antiproliferative activity against human HT-1080 cells assessed as reduction in cell proliferation measured after 48 hrs by CCK8 assay. Format: functional, cell-based. As to conditions: HT-1080, 48 h. A digest of the protocol:
as §2
For orientation: Tetrazolium dyes change colour on reduction, which living cells bring about.

The test system of test [9] is HT-1080. Kind of test: Induction of apoptosis in human HT-1080 cells assessed as appearance of densely stained nucleus at 3.25 to 6.5 uM measured after 48 hrs by Hoechst 33258 and DAPI staining based fluorescence microscopic analysis. Format: functional, cell-based. As to conditions: dose 3.25-6.5 µM. A digest of the protocol:
(§3)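 HT1080 cells exposed 48 h to 3.25 or 6.5 μM compound. Blocked 2 h, then stained 30 min with Hoechst 33258. Nuclear morphology viewed by fluorescence microscopy (×200).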

Test [10] relates to HT-1080. Description: Induction of apoptosis in human HT-1080 cells assessed as nuclear fragmentation at 3.25 to 6.5 uM measured after 48 hrs by Hoechst 33258 and DAPI staining based fluorescence microscopic analysis. Format: functional, cell-based. As to conditions: dose 3.25-6.5 µM. A digest of the protocol:
as §3

Test [11] deals with Isocitrate dehydrogenase [NADP] cytoplasmic (Homo sapiens), O75874 [R132H]. Description: Inhibition of IDH1 […] assessed as down regulation of H3K9me3 expression at 3.25 to 6.5 uM measured after 48 hrs by Western blot analysis. Format: cell-based. To be noted: dose 3.25-6.5 µM. A digest of the protocol: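 HT1080 cells in 6-well plates treated 48 h. Lysed in RIPA, protein measured by BCA. Run on 12% SDS-PAGE, blotted to PVDF, blocked in 5% milk 1 h. Probed with H3K9me3 primary antibody, β-actin also available, then HRP secondary.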

For test [12] the test system is unchanged. Description: Inhibition of IDH1 […] assessed as down regulation of H3K9me3 expression at 6.5 uM measured after 48 hrs by DAPI staining based immunofluorescence microscopic analysis. Format: cell-based. The procedure, abridged: as §1
The target of test [13] is T1, Isocitrate dehydrogenase [NADP] cytoplasmic (Homo sapiens, UniProt O75874, R132H). Kind of test: Inhibition of C-terminal His6-tagged IDH1 R132H mutant (unknown origin) expressed in Escherichia coli BL21 (DE) using alpha-ketoglutarate as substrate preincubated for 10 mins followed by substrate addition and measured at 1 min interval for 20 mins in presence of NADPH. A digest of the protocol:
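His-tagged IDH1 R132H at 2 μM in 50 mM HEPES pH 7.5 with 4 mM MgCl2 and 100 μM NADPH. Compound preincubated with enzyme 10 min, then reaction started with 2 mM α-KG. NADPH consumption read at 340 nm every 1 min for 20 min. IC50 from mean of three independent assays.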

Test [14] deals with HT-1080. Description: Antiproliferative activity against human HT-1080 cells assessed as reduction in number of EdU-positive cells measured after 24 hrs by EdU and DAPI staining based fluorescence microscopic analysis. Format: functional, cell-based. To be noted: dose 3.25-6.5 µM. A digest of the protocol: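 Log-phase HT1080 cells treated 24 h with 3.25 or 6.5 μM compound or DMSO. Then 50 μM EdU in serum-free DMEM for 2 h. Fixed in 4% paraformaldehyde, quenched with glycine, permeabilised with 0.5% Triton X-100. Apollo dye reaction for 30 min, DAPI nuclear counterstain, fluorescence microscopy. Three repeats.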

For test [15], the target named is T1, Isocitrate dehydrogenase [NADP] cytoplasmic. Description: Binding affinity to C-terminal His6-tagged IDH1 R132H mutant (unknown origin) expressed in Escherichia coli BL21 (DE) measured after 20 mins by Red-NHS fluorescence dye-based microscale thermophoresis analysis. The procedure, abridged: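 IDH1 R132H fluorescently labelled (RED kit) and used at 20 nM in 20 mM HEPES pH 7.5 with 0.05% Tween-20. Mixed 1:1 with a ligand dilution series, 20 min at room temperature. Loaded in standard capillaries, 10 min at 25 °C. Thermophoresis read at 20% laser and 100% LED power, Kd fitted from the curve.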

For test [16], the system named is HT-1080. Description: Induction of apoptosis in human HT-1080 cells assessed as early apoptotic cells at 6.5 uM measured after 48 hrs by Annexin V-FITC/propidium iodide staining based flow cytometry (reference value: 0%). Format: functional.
Test [17] deals with Isocitrate dehydrogenase [NADP] cytoplasmic (Homo sapiens), O75874 [R132H]. Kind of test: Inhibition of IDH1 […] assessed as reduction in R-2-HG concentration measured after 48 hrs by LC-MS/MS analysis. Format: cell-based. As to conditions: dose 0.94-30 µM. The procedure, abridged: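 HT1080 cells treated 48 h with 0.94–30 μM compound or DMSO. Medium diluted in methanol and centrifuged. R-2-HG in the supernatant quantified by LC-MS/MS (ESI, MRM) on a C18 column, gradient of methanol against 10 mM ammonium acetate pH 7.4. Peak area normalised to internal standard, IC50 from the dose–response curve.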

Active and inactive are the calls of the source. The calls are words filed in the database; no cut-off is given here.

Sequence of Isocitrate dehydrogenase [NADP] cytoplasmic (Homo sapiens), O75874 [R132H] (O75874 whole entry R132H): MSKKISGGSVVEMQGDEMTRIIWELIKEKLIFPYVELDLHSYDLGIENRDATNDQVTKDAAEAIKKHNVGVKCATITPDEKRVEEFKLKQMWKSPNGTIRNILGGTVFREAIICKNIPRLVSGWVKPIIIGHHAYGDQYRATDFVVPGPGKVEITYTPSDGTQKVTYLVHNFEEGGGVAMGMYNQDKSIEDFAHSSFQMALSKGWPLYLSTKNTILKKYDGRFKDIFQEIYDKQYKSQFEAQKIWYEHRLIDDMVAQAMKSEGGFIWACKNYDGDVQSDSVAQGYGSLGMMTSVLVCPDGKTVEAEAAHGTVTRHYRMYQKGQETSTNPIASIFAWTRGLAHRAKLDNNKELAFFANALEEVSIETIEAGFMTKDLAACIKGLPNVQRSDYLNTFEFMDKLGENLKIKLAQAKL
T1 sequence (O75874 2-414 R132H limits assumed): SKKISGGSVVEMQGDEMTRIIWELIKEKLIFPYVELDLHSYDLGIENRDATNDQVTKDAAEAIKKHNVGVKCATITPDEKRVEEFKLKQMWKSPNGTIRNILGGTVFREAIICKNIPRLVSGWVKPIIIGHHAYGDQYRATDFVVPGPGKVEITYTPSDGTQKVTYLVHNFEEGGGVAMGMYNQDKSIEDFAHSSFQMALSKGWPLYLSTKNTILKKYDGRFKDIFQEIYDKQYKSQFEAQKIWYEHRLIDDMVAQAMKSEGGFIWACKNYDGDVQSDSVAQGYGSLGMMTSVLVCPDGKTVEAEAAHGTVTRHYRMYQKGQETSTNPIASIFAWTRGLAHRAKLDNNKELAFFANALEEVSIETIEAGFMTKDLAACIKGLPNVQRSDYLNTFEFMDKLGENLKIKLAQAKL
Sequence of Isocitrate dehydrogenase [NADP] cytoplasmic (Homo sapiens, UniProt O75874) (O75874 whole entry): as the sequence (O75874 whole entry R132H) above, with H132R counted along it

For `C[C@@]12C[C@H]3OC(=O)[C@@H]1CO[C@]14O[C@@]5([C@H]2C1=O)[C@@]3(C)OC(=O)[C@@]5(O)CC[C@H]1[C@H]4C[C@H]2O[C@]23CC=CC(=O)[C@]13C`, the inhibition entry in [1], in test [4], in test [11] and in test [12] was “Active” each time. Moreover, the figures for the 50% inhibitory concentration (IC50) (in [2]; in the test on HT-1080 [8]; in test [13]) were above 200 µM, 2.41 µM and 0.63 µM, respectively. Besides, in the test on HT-1080 [3], the viability at 6.5 µM was determined as 19.9%. Moreover, the Activity in the test on HT-1080 [5] was 23.9%; in the test on HT-1080 [7], 1.1%; in the test on HT-1080 [14] it was “Dose-dependent effect”; in the test on HT-1080 [16], 55%. For the same compound, the outcome with HT-1080 [6], in the test on HT-1080 [9] and in the test with HT-1080 [10] was Active. Besides, the Kd in test [15] stood at 15.3 µM. The inhibition result in test [17] is “Dose-dependent effect”.
Regarding `C[C@]12C(=O)C=CCC1=CC[C@@H]1[C@@H]2CC[C@]2(O)C(=O)O[C@@]3(C)[C@H]4C[C@]5(C)[C@@H](CO[C@@]16O[C@@]32[C@H]5C6=O)C(=O)O4` [PHYSALIN B], the IC50 is above 200 µM in [2] and 1.26 µM in test [13]. The same compound yielded a dissociation constant (Kd) in test [15] of 45.3 µM.

In general, IC50 refers to the midpoint of a concentration-inhibition curve. In general, Kd refers to the free concentration of one partner at which half of the binding sites on the other are occupied at equilibrium, for simple one-to-one binding.
